Measurements taken from ChEMBL document CHEMBL1143805, “Synthesis and antimicrobial activities of some novel 1,2,4-triazolo[3,4-b]-1,3,4-thiadiazoles and 1,2,4-triazolo[3,4-b]-1,3,4-thiadiazines carrying thioalkyl and sulphonyl phenoxy moieties” (2007).
≈ marks a conversion by molar mass, not a printed value.

Legend:
Pseudomonas aeruginosa = assay: Antibacterial activity against Pseudomonas aeruginosa ATCC 27853; assay type: functional; conditions: for MIC: Pseudomonas aeruginosa, ATCC 27853
Outline: (§1)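 MIC by serial dilution in Mueller-Hinton broth tubes, pH adjusted to 5.0 with phosphate buffer. A standardized bacterial suspension was inoculated and incubated 16-18 h at 37 °C, and MIC was read as the lowest concentration with no visible growth. Zones were also measured in agar wells on seeded plates, with compounds in DMSO and a DMSO control, triplicate plates, 37 °C for 3-4 days.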

Staphylococcus aureus = assay: Antibacterial activity against Staphylococcus aureus ATCC 25923; assay type: functional; conditions: for MIC: Staphylococcus aureus, ATCC 25923; outline: as §1
Trichophyton benhamiae = assay: Antifungal activity against Trichophyton mentagrophytes; assay type: functional, Arthroderma benhamiae; conditions: for MIC: Trichophyton benhamiae
Outline: (§2)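 Agar-well diffusion on Sabouraud agar at pH 5.7. Plates were lawned with a saline spore suspension (one loopful in 3 ml), decanted and dried 1 h at 37 °C. Compounds in DMSO went into punched wells, with a DMSO solvent control. Plates were run in triplicate and kept at 37 °C for 3-4 days, with inhibition-zone diameter as read-out.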

Aspergillus fumigatus = assay: Antifungal activity against Aspergillus fumigatus NCIM 902; assay type: functional; conditions: for MIC: Aspergillus fumigatus, NCIM 902
Talaromyces marneffei = assay: Antifungal activity against Penicillium marneffei; assay type: functional; conditions: for MIC: Talaromyces marneffei; outline: as §2
Aspergillus flavus = assay: Antifungal activity against Aspergillus flavus NCIM 524; assay type: functional; conditions: for MIC: Aspergillus flavus, NCIM 524; outline: as §2
Klebsiella pneumoniae = assay: Antibacterial activity against Klebsiella pneumoniae; assay type: functional; conditions: for MIC: Klebsiella pneumoniae; outline: as §1
Escherichia coli = assay: Antibacterial activity against Escherichia coli ATCC 25922; assay type: functional; conditions: for MIC: Escherichia coli, ATCC 25922; outline: as §1

CS(=O)(=O)c1ccc(OCc2nnc3n2N=C(c2ccc(Cl)cc2Cl)CS3)cc1
inhibition zone (IZ) (Pseudomonas aeruginosa): 11 mm
MIC (Pseudomonas aeruginosa): 12.5 µg/mL (≈ 26.6 µM)
inhibition zone (IZ) (Staphylococcus aureus): 11 mm
MIC (Staphylococcus aureus): 12.5 µg/mL (≈ 26.6 µM)
inhibition zone (IZ) (Trichophyton benhamiae): 11 mm
MIC (Trichophyton benhamiae): 12.5 µg/mL (≈ 26.6 µM)
inhibition zone (IZ) (Aspergillus fumigatus): 11 mm
MIC (Aspergillus fumigatus): 12.5 µg/mL (≈ 26.6 µM)
inhibition zone (IZ) (Talaromyces marneffei): <10 mm
MIC (Talaromyces marneffei): 25 µg/mL (≈ 53.3 µM)
inhibition zone (IZ) (Aspergillus flavus): 11 mm
MIC (Aspergillus flavus): 12.5 µg/mL (≈ 26.6 µM)
inhibition zone (IZ) (Klebsiella pneumoniae): 11 mm
MIC (Klebsiella pneumoniae): 12.5 µg/mL (≈ 26.6 µM)
inhibition zone (IZ) (Escherichia coli): 11 mm
MIC (Escherichia coli): 12.5 µg/mL (≈ 26.6 µM)

CCSc1ccc(OCc2nnc3n2N=C(c2ccc(Cl)cc2Cl)CS3)cc1
inhibition zone (IZ) (Pseudomonas aeruginosa): <10 mm
MIC (Pseudomonas aeruginosa): 25 µg/mL (≈ 55.4 µM)
inhibition zone (IZ) (Staphylococcus aureus): <10 mm
MIC (Staphylococcus aureus): 25 µg/mL (≈ 55.4 µM)
inhibition zone (IZ) (Trichophyton benhamiae): <10 mm
MIC (Trichophyton benhamiae): 25 µg/mL (≈ 55.4 µM)
inhibition zone (IZ) (Aspergillus fumigatus): <10 mm
MIC (Aspergillus fumigatus): 25 µg/mL (≈ 55.4 µM)
inhibition zone (IZ) (Talaromyces marneffei): <10 mm
MIC (Talaromyces marneffei): 25 µg/mL (≈ 55.4 µM)
inhibition zone (IZ) (Aspergillus flavus): <10 mm
MIC (Aspergillus flavus): 25 µg/mL (≈ 55.4 µM)
inhibition zone (IZ) (Klebsiella pneumoniae): <10 mm
MIC (Klebsiella pneumoniae): 25 µg/mL (≈ 55.4 µM)
inhibition zone (IZ) (Escherichia coli): <10 mm
MIC (Escherichia coli): 25 µg/mL (≈ 55.4 µM)

CCSc1ccc(OCc2nnc3n2N=C(c2ccc(Cl)cc2)CS3)cc1
inhibition zone (IZ) (Pseudomonas aeruginosa): <10 mm
MIC (Pseudomonas aeruginosa): 25 µg/mL (≈ 60 µM)
inhibition zone (IZ) (Staphylococcus aureus): <10 mm
MIC (Staphylococcus aureus): 25 µg/mL (≈ 60 µM)
inhibition zone (IZ) (Trichophyton benhamiae): <10 mm
MIC (Trichophyton benhamiae): 25 µg/mL (≈ 60 µM)
inhibition zone (IZ) (Aspergillus fumigatus): <10 mm
MIC (Aspergillus fumigatus): 25 µg/mL (≈ 60 µM)
inhibition zone (IZ) (Talaromyces marneffei): <10 mm
MIC (Talaromyces marneffei): 25 µg/mL (≈ 60 µM)
inhibition zone (IZ) (Aspergillus flavus): <10 mm
MIC (Aspergillus flavus): 25 µg/mL (≈ 60 µM)
inhibition zone (IZ) (Klebsiella pneumoniae): <10 mm
MIC (Klebsiella pneumoniae): 25 µg/mL (≈ 60 µM)
inhibition zone (IZ) (Escherichia coli): <10 mm
MIC (Escherichia coli): 25 µg/mL (≈ 60 µM)

CSc1ccc(OCc2nnc3sc(-c4ccc(C)cc4)nn23)cc1
inhibition zone (IZ) (Pseudomonas aeruginosa): 16 mm
MIC (Pseudomonas aeruginosa): 6.25 µg/mL (≈ 17 µM)
inhibition zone (IZ) (Staphylococcus aureus): 16 mm
MIC (Staphylococcus aureus): 6.25 µg/mL (≈ 17 µM)
inhibition zone (IZ) (Trichophyton benhamiae): 16 mm
MIC (Trichophyton benhamiae): 6.25 µg/mL (≈ 17 µM)
inhibition zone (IZ) (Aspergillus fumigatus): 16 mm
MIC (Aspergillus fumigatus): 6.25 µg/mL (≈ 17 µM)
inhibition zone (IZ) (Talaromyces marneffei): 16 mm
MIC (Talaromyces marneffei): 6.25 µg/mL (≈ 17 µM)
inhibition zone (IZ) (Aspergillus flavus): 16 mm
MIC (Aspergillus flavus): 6.25 µg/mL (≈ 17 µM)
inhibition zone (IZ) (Klebsiella pneumoniae): 16 mm
MIC (Klebsiella pneumoniae): 6.25 µg/mL (≈ 17 µM)
inhibition zone (IZ) (Escherichia coli): 16 mm
MIC (Escherichia coli): 6.25 µg/mL (≈ 17 µM)

CSc1ccc(OCc2nnc3sc(Cc4ccccc4)nn23)cc1
inhibition zone (IZ) (Pseudomonas aeruginosa): 16 mm
MIC (Pseudomonas aeruginosa): 6.25 µg/mL (≈ 17 µM)
inhibition zone (IZ) (Staphylococcus aureus): 16 mm
MIC (Staphylococcus aureus): 6.25 µg/mL (≈ 17 µM)
inhibition zone (IZ) (Trichophyton benhamiae): 16 mm
MIC (Trichophyton benhamiae): 6.25 µg/mL (≈ 17 µM)
inhibition zone (IZ) (Aspergillus fumigatus): 16 mm
MIC (Aspergillus fumigatus): 6.25 µg/mL (≈ 17 µM)
inhibition zone (IZ) (Talaromyces marneffei): 16 mm
MIC (Talaromyces marneffei): 6.25 µg/mL (≈ 17 µM)
inhibition zone (IZ) (Aspergillus flavus): 16 mm
MIC (Aspergillus flavus): 6.25 µg/mL (≈ 17 µM)
inhibition zone (IZ) (Klebsiella pneumoniae): 16 mm
MIC (Klebsiella pneumoniae): 6.25 µg/mL (≈ 17 µM)
inhibition zone (IZ) (Escherichia coli): 16 mm
MIC (Escherichia coli): 6.25 µg/mL (≈ 17 µM)

CS(=O)(=O)c1ccc(OCc2nnc3sc(-c4ccccc4)nn23)cc1
inhibition zone (IZ) (Pseudomonas aeruginosa): 11 mm
MIC (Pseudomonas aeruginosa): 12.5 µg/mL (≈ 32.3 µM)
inhibition zone (IZ) (Staphylococcus aureus): 11 mm
MIC (Staphylococcus aureus): 12.5 µg/mL (≈ 32.3 µM)
inhibition zone (IZ) (Trichophyton benhamiae): 11 mm
MIC (Trichophyton benhamiae): 12.5 µg/mL (≈ 32.3 µM)
inhibition zone (IZ) (Aspergillus fumigatus): 11 mm
MIC (Aspergillus fumigatus): 12.5 µg/mL (≈ 32.3 µM)
inhibition zone (IZ) (Talaromyces marneffei): <10 mm
MIC (Talaromyces marneffei): 25 µg/mL (≈ 64.7 µM)
inhibition zone (IZ) (Aspergillus flavus): 11 mm
MIC (Aspergillus flavus): 12.5 µg/mL (≈ 32.3 µM)
inhibition zone (IZ) (Klebsiella pneumoniae): 11 mm
MIC (Klebsiella pneumoniae): 12.5 µg/mL (≈ 32.3 µM)
inhibition zone (IZ) (Escherichia coli): 11 mm
MIC (Escherichia coli): 12.5 µg/mL (≈ 32.3 µM)

CS(=O)(=O)c1ccc(OCc2nnc3sc(-c4cccc(Cl)c4Cl)nn23)cc1
inhibition zone (IZ) (Pseudomonas aeruginosa): 16 mm
MIC (Pseudomonas aeruginosa): 6.25 µg/mL (≈ 13.7 µM)
inhibition zone (IZ) (Staphylococcus aureus): 16 mm
MIC (Staphylococcus aureus): 6.25 µg/mL (≈ 13.7 µM)
inhibition zone (IZ) (Trichophyton benhamiae): 16 mm
MIC (Trichophyton benhamiae): 6.25 µg/mL (≈ 13.7 µM)
inhibition zone (IZ) (Aspergillus fumigatus): 16 mm
MIC (Aspergillus fumigatus): 6.25 µg/mL (≈ 13.7 µM)
inhibition zone (IZ) (Talaromyces marneffei): 16 mm
MIC (Talaromyces marneffei): 6.25 µg/mL (≈ 13.7 µM)
inhibition zone (IZ) (Aspergillus flavus): 16 mm
MIC (Aspergillus flavus): 6.25 µg/mL (≈ 13.7 µM)
inhibition zone (IZ) (Klebsiella pneumoniae): 16 mm
MIC (Klebsiella pneumoniae): 6.25 µg/mL (≈ 13.7 µM)
inhibition zone (IZ) (Escherichia coli): 16 mm
MIC (Escherichia coli): 6.25 µg/mL (≈ 13.7 µM)
